Reference: ChEMBL document CHEMBL3046169, “Synthesis and bioactivity study of 2-acylamino-substituted N'-benzylbenzohydrazide derivatives” (2012)
Values after ≈ are worked out from the molar mass of the structure shown. Active and inactive are the calls of the source. The rule behind the calls is not given here.

Assays:
Tetranychus cinnabarinus [1] = experiment: Pesticidal activity against Tetranychus cinnabarinus (carmine spider mite) third- instar larvae grown on Phaseolus vulgaris leaves assessed as pest mortality at 50 mg/L measured 48 hr post compound exposure; assay type: functional
How it was run: (§1)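 More than 20 third-instar mite larvae on Phaseolus vulgaris leaves dipped 5 s in compound solutions (water with 0.05% Triton X-100), excess liquor removed. Larvae held at 25 ± 1 °C in illumination box; mortality read at 48 h. Primary screen at 600 mg L⁻¹, follow-up at 400, 200, 100, 50 and 25 mg L⁻¹ with LC50 calculated. Triplicate tests.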

Tetranychus cinnabarinus [2] = experiment: Pesticidal activity against Tetranychus cinnabarinus (carmine spider mite) third- instar larvae grown on Phaseolus vulgaris leaves assessed as pest mortality at 100 mg/L measured 48 hr post compound exposure; assay type: functional; how it was run: as §1
Tetranychus cinnabarinus [3] = experiment: Pesticidal activity against Tetranychus cinnabarinus (carmine spider mite) third- instar larvae grown on Phaseolus vulgaris leaves assessed as pest mortality at 400 mg/L measured 48 hr post compound exposure; assay type: functional; how it was run: as §1
Aphis gossypii [4] = experiment: Pesticidal activity against Aphis gossypii (cotton aphid) third-instar nymphae grown on tender Hibiscus syriacus leaves assessed as pest mortality at 200 mg/L measured 24 hr post compound exposure; assay type: functional; settings: in Hibiscus syriacus
How it was run: (§2)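 Leaf-dip bioassay: over 30 healthy apterous third-instar nymphs on tender Hibiscus syriacus leaves dipped 5 s in compound diluted in distilled water with 0.05% Triton X-100, excess fluid removed. Held in illumination box at 25 ± 1 °C; mortality scored after 24 h. Tests in triplicate.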

Plutella xylostella [5] = experiment: Pesticidal activity against Plutella xylostella (diamondback moth) second-instar larvae grown on cruciferous vegetables leaves leaves as pest mortality at 0.2 mg/L measured 48 hr post compound exposure; assay type: functional
How it was run: (§3)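 Over 20 second-instar larvae on cruciferous vegetable leaves dipped 5 s in compound diluted in distilled water containing 0.05% Triton X-100, excess liquid removed. Kept in illumination box at 25 ± 1 °C; mortality recorded 48 h after treatment. Each test in triplicate.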

Tetranychus cinnabarinus [6] = experiment: Pesticidal activity against Tetranychus cinnabarinus (carmine spider mite) third- instar larvae grown on Phaseolus vulgaris leaves assessed as pest mortality at 25 mg/L measured 48 hr post compound exposure; assay type: functional; how it was run: as §1
Tetranychus cinnabarinus [7] = experiment: Pesticidal activity against Tetranychus cinnabarinus (carmine spider mite) third- instar larvae grown on Phaseolus vulgaris leaves assessed as pest mortality at 200 mg/L measured 48 hr post compound exposure; assay type: functional; how it was run: as §1
Tetranychus cinnabarinus [8] = experiment: Pesticidal activity against Tetranychus cinnabarinus (carmine spider mite) third- instar larvae grown on Phaseolus vulgaris leaves assessed as pest mortality measured 48 hr post compound exposure; assay type: functional; how it was run: as §1
Tetranychus cinnabarinus [9] = experiment: Pesticidal activity against Tetranychus cinnabarinus (carmine spider mite) third- instar larvae grown on Phaseolus vulgaris leaves assessed as pest mortality at 600 mg/L measured 48 hr post compound exposure; assay type: functional; how it was run: as §1
Tetranychus cinnabarinus [10] = experiment: Pesticidal activity against Tetranychus cinnabarinus (carmine spider mite) third- instar larvae grown on Phaseolus vulgaris leaves assessed as conversion of corpus colour to black at 25 to 400 mg/L measured 48 hr post compound exposure; assay type: functional, organism-based
How it was run: (§4)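 Mite larvae (>20 third-instar on Phaseolus vulgaris leaves) leaf-dipped 5 s in compound at 400, 200, 100, 50 or 25 mg L⁻¹ in water with 0.05% Triton X-100, kept at 25 ± 1 °C. Movement of larvae observed at 1 h; corpse colour change to black observed at 48 h after treatment.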

Aphis gossypii [11] = experiment: Pesticidal activity against Aphis gossypii (cotton aphid) third-instar nymphae grown on tender Hibiscus syriacus leaves assessed as pest mortality at 600 mg/L measured 24 hr post compound exposure; assay type: functional; settings: in Hibiscus syriacus; how it was run: as §2
Tetranychus cinnabarinus [12] = experiment: Pesticidal activity against Tetranychus cinnabarinus (carmine spider mite) third- instar larvae grown on Phaseolus vulgaris leaves assessed as reduction in larval movement at 25 to 400 mg/L measured 1 hr post compound exposure; assay type: functional, organism-based; how it was run: as §4
Plutella xylostella [13] = experiment: Pesticidal activity against Plutella xylostella (diamondback moth) second-instar larvae grown on cruciferous vegetables leaves leaves as pest mortality at 600 mg/L measured 48 hr post compound exposure; assay type: functional; how it was run: as §3
Aphis gossypii [14] = experiment: Pesticidal activity against Aphis gossypii (cotton aphid) third-instar nymphae grown on tender Hibiscus syriacus leaves assessed as pest mortality at 2 mg/L measured 24 hr post compound exposure; assay type: functional; settings: in Hibiscus syriacus; how it was run: as §2

Work on `CNC(=O)c1cc(Cl)cc(C)c1NC(=O)c1cc(Br)nn1-c1ncccc1Cl` [CHLORANTRANILIPROLE] yielded a mortality at 50 µg/mL (Tetranychus cinnabarinus [1]) of 13.2%, a mortality at 100 µg/mL (Tetranychus cinnabarinus [2]) of 17.2% and a mortality at 400 µg/mL (Tetranychus cinnabarinus [3]) of 40.7%. For the same compound, the mortality at 200 µg/mL (Aphis gossypii [4]) was 91.3%, the mortality at 0.2 µg/mL (Plutella xylostella [5]) was 100% and the mortality at 25 µg/mL (Tetranychus cinnabarinus [6]) was 7.4%. For the same compound, the mortality at 200 µg/mL (Tetranychus cinnabarinus [7]) was 29.9% and the LC50 (Tetranychus cinnabarinus [8]) was 633 µg/mL (≈ 1310 µM).
In the case of `Cc1cc(Cl)cc(C(=O)NNCc2ccccc2Cl)c1NC(=O)C(C)(C)C`, the mortality at 50 µg/mL (Tetranychus cinnabarinus [1]) is reported as 62.5%, the mortality at 600 µg/mL (Tetranychus cinnabarinus [9]) is reported as 100% and the mortality at 100 µg/mL (Tetranychus cinnabarinus [2]) is reported as 60.8%. The mortality at 400 µg/mL (Tetranychus cinnabarinus [3]) was 97.8%, the Activity (Tetranychus cinnabarinus [10]) was “Active” and the mortality at 25 µg/mL (Tetranychus cinnabarinus [6]) was 30.9%. For the same compound, the mortality at 600 µg/mL (Aphis gossypii [11]) was 51.7%, the Activity (Tetranychus cinnabarinus [12]) was “Active” and the mortality at 200 µg/mL (Tetranychus cinnabarinus [7]) was 82.2%. For the same compound, the mortality at 600 µg/mL (Plutella xylostella [13]) was 76% and the LC50 (Tetranychus cinnabarinus [8]) was 43.8 µg/mL (≈ 107 µM).
Work on `O=[N+]([O-])/N=C1\NCCN1Cc1ccc(Cl)nc1` [IMIDACLOPRID] yielded a mortality at 2 µg/mL (Aphis gossypii [14]) of 100%.
